Measured values from ChEMBL document CHEMBL1127500, “Structure-activity studies of benzimidazole-based DNA-cleaving agents. Comparison of benzimidazole, pyrrolobenzimidazole, and tetrahydropyridobenzimidazole analogues” (1994).

Columns and labels:
Type in all cases: functional
SF-295 = assay: Antitumor activity against SF-295 cell line; conditions: Homo sapiens, read-out: Log LC50 (the source's name) (converted)
In short: (§1)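 Drugs were screened against a panel of up to 60 human cancer cell lines. The end-point was LC50, the drug concentration lethal to 50% of the cancer cells. Values were expressed as log LC50 and plotted as mean graphs centred on the log of the panel-mean LC50. Bars to the right mark lines with lower log LC50 than the mean.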

SNB-19 = assay: Antitumor activity against SNB-19 cell line; conditions: Homo sapiens
In short: (§2)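 Screened against a panel of up to 60 human cancer cell lines. Read-out is LC50, the drug concentration lethal to 50% of the cells, expressed as log LC50. The mean log LC50 across the screened lines is the centre line of the mean graph. Each line's deviation from that mean is shown as a bar.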

[1] = Mean log10 LC50 was determined; in short: as §2
HOP-92 = assay: Antitumor activity against HOP-92 cell line; conditions: Homo sapiens, read-out: Log LC50 (the source's name) (converted); in short: as §1
K562 = assay: Antitumor activity against K-562 leukemia cell line; conditions: Homo sapiens, read-out: Log LC50 (the source's name) (converted); in short: as §1
XF498 = assay: Antitumor activity against XF 498 cell line; conditions: Homo sapiens, read-out: Log LC50 (the source's name) (converted); in short: as §2
OVCAR-8 = assay: Antitumor activity against OVCAR-8 cell line; conditions: Homo sapiens, read-out: Log LC50 (the source's name) (converted); in short: as §1
SK-MEL-5 = assay: Antitumor activity against SK-MEL-5 cell line; conditions: Homo sapiens; in short: as §2
IGROV-1 = assay: Antitumor activity against IGROVI cell line; conditions: Homo sapiens; in short: as §1
HOP-62 = assay: Antitumor activity against HOP-62 cell line; conditions: Homo sapiens; in short: as §1
TK-10 = assay: Antitumor activity against Renal cancer TK-10 cell line; conditions: Homo sapiens; in short: as §1
U-251 = assay: Antitumor activity against U251 cell line; conditions: Homo sapiens; in short: as §2
NCI-H226 = assay: Antitumor activity against NCI-H226 cell line; conditions: Homo sapiens; in short: as §1
DMS-114 = assay: Antitumor activity against DMS 114 cell line; conditions: Homo sapiens; in short: as §1
SF-268 = assay: Antitumor activity against SF-268 cell line; conditions: Homo sapiens; in short: as §1
CAKI-1 = assay: Antitumor activity against Renal cancer CAKI-1 cell line; conditions: Homo sapiens, read-out: Log LC50 (the source's name) (converted); in short: as §1
UO-31 = assay: Antitumor activity against Renal cancer UO-31 cell line; conditions: Homo sapiens; in short: as §1
M19-MEL = assay: Antitumor activity against M 19-MEL cell line; conditions: Homo sapiens; in short: as §1
RPMI-8226 = assay: Antitumor activity against RPMI-8226 leukemia cell line; conditions: Homo sapiens, read-out: Log LC50 (the source's name) (converted); in short: as §1
HT-29 = assay: Antitumor activity against HT 29 cell line; conditions: Homo sapiens, read-out: Log LC50 (the source's name) (converted); in short: as §1
HCT-15 = assay: Antitumor activity against HCT-15 cell line; conditions: Homo sapiens, read-out: Log LC50 (the source's name) (converted); in short: as §1
CCRF-CEM = assay: Antitumor activity against CCRF-CEM leukemia cell line; conditions: Homo sapiens, read-out: Log LC50 (the source's name) (converted); in short: as §1
KM12 = assay: Antitumor activity against KM 12 cell line; conditions: Homo sapiens, read-out: Log LC50 (the source's name) (converted); in short: as §1
SN12C = assay: Antitumor activity against Renal cancer SN 12C cell line; conditions: Homo sapiens; in short: as §1
ACHN = assay: Antitumor activity against Renal cancer ACHN cell line; conditions: Homo sapiens, read-out: Log LC50 (the source's name) (converted); in short: as §1
OVCAR-5 = assay: Antitumor activity against OVCAR-5 cell line; conditions: Homo sapiens; in short: as §1
SK-MEL-2 = assay: Antitumor activity against SK-MEL-2 cell line; conditions: Homo sapiens, read-out: Log LC50 (the source's name) (converted); in short: as §1
LXFL 529 = assay: Antitumor activity against […] cell line; conditions: Homo sapiens; in short: as §1
HOP-18 = assay: Antitumor activity against HOP-18 cell line; conditions: Homo sapiens, read-out: Log LC50 (the source's name) (converted); in short: as §1
RXF 393 = assay: Antitumor activity against Renal cancer RXF-393 cell line; conditions: Homo sapiens; in short: as §1
MOLT-4 = assay: Antitumor activity against MOLT-4 leukemia cell line; conditions: Homo sapiens; in short: as §1
SK-OV-3 = assay: Antitumor activity against SK-OV-3 cell line; conditions: Homo sapiens, read-out: Log LC50 (the source's name) (converted); in short: as §2
KM-20L2 = assay: Antitumor activity against KM 20L2 cell line; conditions: Homo sapiens; in short: as §1
HCC 2998 = assay: Antitumor activity against HCC2998 cell line; conditions: Homo sapiens, read-out: Log LC50 (the source's name) (converted); in short: as §1
SNB-75 = assay: Antitumor activity against SNB-75 cell line; conditions: Homo sapiens; in short: as §2
LOX IMVI = assay: Antitumor activity against LOX IMVI cell line; conditions: Homo sapiens; in short: as §1
NCI-H322M = assay: Antitumor activity against NCI-H322M cell line; conditions: Homo sapiens, read-out: Log LC50 (the source's name) (converted); in short: as §1
M14 = assay: Antitumor activity against M 14 cell line; conditions: Homo sapiens; in short: as §1
DLD-1 = assay: Antitumor activity against DLD-1 cell line; conditions: Homo sapiens; in short: as §1
SK-MEL-28 = assay: Antitumor activity against SK-MEL-28 cell line; conditions: Homo sapiens; in short: as §2
NCI-H522 = assay: Antitumor activity against NCI-H522 cell line; conditions: Homo sapiens; in short: as §1
OVCAR-4 = assay: Antitumor activity against OVCAR-4 cell line; conditions: Homo sapiens; in short: as §1
786-0 = assay: Antitumor activity against Renal cancer 786-O cell line; conditions: Homo sapiens; in short: as §1
OVCAR-3 = assay: Antitumor activity against OVCAR-3 cell line; conditions: Homo sapiens; in short: as §1
SF-539 = assay: Antitumor activity against SF-539 cell line; conditions: Homo sapiens; in short: as §1
A549 = assay: Antitumor activity against A549/ATCC cell line; conditions: Homo sapiens; in short: as §1
Malme-3M = assay: Antitumor activity against MALME-3M cell line; conditions: Homo sapiens; in short: as §1
SW-620 = assay: Antitumor activity against SW-620 cell line; conditions: Homo sapiens; in short: as §2
SNB- = assay: Antitumor activity against SNB-71 cell line; conditions: Homo sapiens, read-out: Log LC50 (the source's name) (converted); in short: as §2
UACC-257 = assay: Antitumor activity against UACC-257 cell line; conditions: Homo sapiens; in short: as §2
EKVX = assay: Antitumor activity against EKVX cell line; conditions: Homo sapiens; in short: as §1
A498 = assay: Antitumor activity against Renal cancer A498 cell line; conditions: Homo sapiens, read-out: Log LC50 (the source's name) (converted); in short: as §1
HL-60 = assay: Antitumor activity against HL-60(TB) leukemia cell line; conditions: Homo sapiens, read-out: Log LC50 (the source's name) (converted); in short: as §1
NCI-H460 = assay: Antitumor activity against NCI-11460 cell line; conditions: Homo sapiens, read-out: Log LC50 (the source's name) (converted); in short: as §1
UACC-62 = assay: Antitumor activity against UACC-62 cell line; conditions: Homo sapiens, read-out: Log LC50 (the source's name) (converted); in short: as §2
HCT-116 = assay: Antitumor activity against HCT116 cell line; conditions: Homo sapiens, read-out: Log LC50 (the source's name) (converted); in short: as §1
SR = assay: Antitumor activity against SR leukemia cell line; conditions: Homo sapiens, read-out: Log LC50 (the source's name) (converted); in short: as §2
DMS-273 = assay: Antitumor activity against DMS 273 cell line; conditions: Homo sapiens, read-out: Log LC50 (the source's name) (converted); in short: as §1
NCI-H23 = assay: Antitumor activity against NCI-1123 cell line; conditions: Homo sapiens, read-out: Log LC50 (the source's name) (converted); in short: as §1
COLO 205 = assay: Antitumor activity against COLO 205 cell line; conditions: Homo sapiens, read-out: Log LC50 (the source's name) (converted); in short: as §1

CC(=O)OC1CCn2c1nc1c2C(=O)C(N2CC2)=C(C)C1=O (configuration not stated)
CC50 (SF-295): 2 µM
LC50 (SNB-19): 2.57 µM
Mean log LC50 [1]: -5.68
CC50 (HOP-92): 11.2 µM
CC50 (K562): > 100 µM
CC50 (XF498): 0.126 µM
CC50 (OVCAR-8): 1 µM
LC50 (SK-MEL-5): 0.224 µM
LC50 (IGROV-1): 8.13 µM
LC50 (HOP-62): 0.219 µM
LC50 (TK-10): 2.88 µM
LC50 (U-251): 3.09 µM
LC50 (NCI-H226): 0.955 µM
LC50 (DMS-114): > 100 µM
LC50 (SF-268): 5.62 µM
CC50 (CAKI-1): 6.46 µM
LC50 (concentration lethal to 50% of cancer cells) (UO-31): 0.145 µM
LC50 (M19-MEL): > 100 µM
CC50 (RPMI-8226): > 100 µM
CC50 (HT-29): 5.37 µM
CC50 (HCT-15): 3.09 µM
CC50 (CCRF-CEM): > 100 µM
CC50 (KM12): 1.07 µM
LC50 (SN12C): 0.617 µM
CC50 (ACHN): 2.34 µM
LC50 (OVCAR-5): 3.39 µM
CC50 (SK-MEL-2): 0.479 µM
LC50 (LXFL 529): 0.525 µM
CC50 (HOP-18): 3.16 µM
LC50 (RXF 393): 0.0513 µM
LC50 (MOLT-4): > 100 µM
CC50 (SK-OV-3): 2.95 µM
LC50 (concentration lethal to 50% of cells) (KM-20L2): 4.37 µM
CC50 (HCC 2998): 0.372 µM
LC50 (SNB-75): 0.603 µM
LC50 (LOX IMVI): 0.0661 µM
CC50 (NCI-H322M): 2.69 µM
LC50 (M14): 0.324 µM
LC50 (DLD-1): 53.7 µM
LC50 (SK-MEL-28): 0.603 µM
LC50 (NCI-H522): 0.1 µM
LC50 (OVCAR-4): 0.38 µM
LC50 (786-0): 0.347 µM
LC50 (OVCAR-3): 3.39 µM
LC50 (concentration lethal to 50% of cells) (SF-539): 0.631 µM
LC50 (A549): 7.76 µM
LC50 (Malme-3M): 0.589 µM
LC50 (SW-620): 4.27 µM
CC50 (SNB-): 6.46 µM
LC50 (UACC-257): 2.04 µM
LC50 (EKVX): 0.832 µM

CC(=O)OC1CCCn2c1nc1c2C(=O)C(C)=C(N2CC2)C1=O (configuration not stated)
LC50 (SNB-19): 5.89 µM
Mean log LC50 [1]: -5.04
CC50 (HOP-92): > 100 µM
CC50 (K562): > 100 µM
CC50 (OVCAR-8): 5.62 µM
LC50 (SK-MEL-5): 0.661 µM
CC50 (A498): 1.29 µM
LC50 (IGROV-1): 30.9 µM
CC50 (HL-60): > 100 µM
LC50 (HOP-62): 1.82 µM
CC50 (NCI-H460): 0.676 µM
LC50 (TK-10): 25.1 µM
CC50 (UACC-62): 4.9 µM
LC50 (U-251): 3.39 µM
LC50 (NCI-H226): 3.98 µM
LC50 (DMS-114): 7.76 µM
LC50 (SF-268): 0.692 µM
CC50 (CAKI-1): 3.31 µM
LC50 (concentration lethal to 50% of cancer cells) (UO-31): 20 µM
LC50 (M19-MEL): 35.5 µM
CC50 (HCT-116): 17.8 µM
CC50 (RPMI-8226): > 100 µM
CC50 (HT-29): 1.82 µM
CC50 (CCRF-CEM): > 100 µM
CC50 (SR): > 100 µM
CC50 (KM12): 5.25 µM
LC50 (SN12C): 4.17 µM
CC50 (ACHN): 25.7 µM
LC50 (OVCAR-5): 4.9 µM
CC50 (SK-MEL-2): 3.8 µM
LC50 (LXFL 529): 4.9 µM
CC50 (DMS-273): 5.37 µM
LC50 (RXF 393): 4.68 µM
CC50 (NCI-H23): 3.98 µM
LC50 (MOLT-4): > 100 µM
CC50 (SK-OV-3): 7.08 µM
LC50 (concentration lethal to 50% of cells) (KM-20L2): 4.68 µM
CC50 (HCC 2998): 3.09 µM
LC50 (SNB-75): 4.57 µM
LC50 (LOX IMVI): 5.37 µM
CC50 (NCI-H322M): 26.9 µM
LC50 (M14): 0.794 µM
LC50 (DLD-1): 87.1 µM
LC50 (SK-MEL-28): 6.03 µM
LC50 (NCI-H522): 3.72 µM
LC50 (OVCAR-4): 5.89 µM
LC50 (786-0): 43.7 µM
LC50 (OVCAR-3): 6.31 µM
LC50 (concentration lethal to 50% of cells) (SF-539): 14.1 µM
LC50 (A549): 32.4 µM
LC50 (Malme-3M): 2.34 µM
LC50 (SW-620): 53.7 µM
CC50 (SNB-): 33.1 µM
LC50 (UACC-257): 3.8 µM
LC50 (EKVX): 3.98 µM
CC50 (COLO 205): 18.2 µM
